Assay results taken from ChEMBL document CHEMBL5543124, “Lead Compound Development of SRC-3 Inhibitors with Improved Pharmacokinetic Properties and Anticancer Efficacy” (J Med Chem, 2024).
The source made the active and inactive calls. The calls are words filed in the database; no cut-off is given here.

Columns and labels:
[1] = AUC (0 to t) in CD-1 mouse at 1 mg/kg,iv administration measured upto 48 hrs by LC-MS/MS analysis; type: ADME, organism-based; conditions: in vivo
Summary of the method: (§1)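 Single intravenous bolus in ICR male mice (n = 3, 6 weeks); dosing solution 0.5 mg/mL in 20% DMSO, 16% PEG, 4% dextrose in PBS. Tail-vein blood (10 μL) taken at 2, 5, 15, 30 min and 1, 2, 4, 8, 24, 48 h. Plasma quantified by LC-MS/MS against a 0.5–1000 ng/mL calibration; parameters from non-compartmental analysis.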

[2] = target: Prostaglandin G/H synthase 1 (Homo sapiens, UniProt P23219); assay: Inhibition of COX1 (unknown origin); type: toxicity
Summary of the method: (§2)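 Tested in a commercial off-target safety screening panel of 78 targets. Values reported as RC50, taken as IC50 except for agonist mode, where RC50 is EC50.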

[3] = Cytotoxicity against human MPANC96 cells assessed as inhibition of cell growth incubated for 72 hrs by MTT assay; type: functional, cell-based; conditions: MPANC96, 72 h
Summary of the method: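 Cells seeded and grown to 70–80% confluence, then exposed for 72 h to a titration series (0.2–1000 nM). Viability read by MTT relative to untreated cells, with 6 replicates per concentration. IC50 fitted with a Hill-slope model.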

MDA-MB-468 [4] = assay: Cytotoxicity against human MDA-MB-468 cells assessed as chromatin accessibility alteration observed after 4 hrs by ATAC-seq analysis; type: functional, cell-based
Summary of the method: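 MDA-MB-468 cells treated for 4 h (ATAC-seq) or 12 h (RNA-seq) before chromatin accessibility or transcript profiling.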

[5] = target: 5-hydroxytryptamine receptor 2B (Homo sapiens, UniProt P41595); assay: Antagonist activity at HTR2B (unknown origin) by calcium flux assay; type: toxicity; summary of the method: as §2
PANC-1 [6] = assay: Cytotoxicity against human PANC-1 cells mediated with siRNA control assessed as inhibition of cell growth incubated for 72 hrs by MTT assay; type: functional, cell-based; conditions: PANC-1, 72 h
Summary of the method: (§3)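 PANC-1 cells with stable lentiviral shRNA knockdown of SRC-3 or control shRNA; SRC-3 levels checked by western blot. Cells treated with a dose series for 72 h and viability read by MTT.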

[7] = Oral bioavailability in CD-1 mouse at 10 mg/kg administration measured upto 48 hrs by LC-MS/MS analysis; type: ADME, organism-based; conditions: in vivo
MDA-PCa-118b = assay: Antitumor activity against patient derived MDA-PCa-118b cells xenografted in SCID mouse assessed as reduction in bone metastasis at 10 mg/kg,ip administration measured after 4 weeks by X-ray imaging analysis; type: functional, organism-based; conditions: Homo sapiens
Summary of the method: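 AR-PDX 118b cells (1×10^5) injected via intra-femoral artery in male SCID mice (8–9 weeks). After 2 weeks, 10 mg/kg/day ip or vehicle for 4 weeks (n = 9/group). X-ray imaging every two weeks. At the end, femurs CT-scanned (5 per group) with 3D-reconstruction tumor size, and H&E histology used for tumor/femur area ratio.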

[8] = Antitumor activity against human Panc-1-Luc cells orthotopically xenografted in SCID mouse assessed as reduction in tumor weight at 10 mg/kg,ip administration once daily for 63 days by weighing harvested tumors; conditions: time 63 day
[9] = Half life in CD-1 mouse at 1 mg/kg,iv administration measured upto 48 hrs by LC-MS/MS analysis; type: ADME, organism-based; conditions: in vivo; summary of the method: as §1
[10] = target: T1, Voltage-gated inwardly rectifying potassium channel KCNH2 (Homo sapiens, UniProt Q12809); assay: Inhibition of hERG; type: toxicity
Endothelin-1 receptor [11] = target: T2, Endothelin-1 receptor (Homo sapiens, UniProt P25101); assay: Agonist activity at EDNRA (unknown origin) by calcium flux assay; type: toxicity; summary of the method: as §2
T2 sequence (P25101 whole entry): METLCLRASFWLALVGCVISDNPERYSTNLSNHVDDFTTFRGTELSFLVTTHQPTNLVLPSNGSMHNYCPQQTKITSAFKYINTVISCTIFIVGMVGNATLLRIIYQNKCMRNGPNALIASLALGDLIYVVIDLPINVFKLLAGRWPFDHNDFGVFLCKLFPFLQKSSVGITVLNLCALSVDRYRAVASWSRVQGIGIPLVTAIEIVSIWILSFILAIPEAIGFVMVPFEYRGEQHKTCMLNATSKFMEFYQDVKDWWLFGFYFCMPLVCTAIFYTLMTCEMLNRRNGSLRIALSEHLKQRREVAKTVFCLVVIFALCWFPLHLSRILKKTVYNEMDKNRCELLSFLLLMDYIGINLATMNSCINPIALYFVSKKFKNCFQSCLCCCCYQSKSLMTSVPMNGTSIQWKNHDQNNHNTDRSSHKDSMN

[12] = Half life in human liver microsomes at 1 uM incubated for 30 mins in presence of NADPH by LC-MS/MS analysis; type: ADME, Microsome; conditions: 0.5 h
Summary of the method: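 Human liver microsomes (1 mg/mL final) in 100 mM phosphate buffer with or without NADPH; compound at 1 μM final, 37 °C. Samples taken at 0, 5, 10, 20, 30 min (0 and 30 min without NADPH), quenched with cold acetonitrile containing internal standards, analysed by LC-MS/MS; verapamil as control.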

[13] = target: T1, Voltage-gated inwardly rectifying potassium channel KCNH2; assay: Inhibition of hERG transfected in HEK293 cells by patch clamp assay; type: toxicity, cell-based
[14] = Cmax in CD-1 mouse at 1 mg/kg,iv administration measured upto 48 hrs by LC-MS/MS analysis; type: ADME, organism-based; conditions: in vivo; summary of the method: as §1
Endothelin-1 receptor [15] = target: T2, Endothelin-1 receptor; assay: Antagonist activity at EDNRA (unknown origin) by calcium flux assay; type: toxicity; summary of the method: as §2
MDA-MB-468 [16] = assay: Cytotoxicity against human MDA-MB-468 cells assessed as inhibition of cell growth preincubated for 3 to 6 hrs followed by compound washout and incubated for 72 hrs by MTT assay; type: functional, cell-based; conditions: time 3-6 hrs
Summary of the method: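 MDA-MB-468 cells (RPMI 1640, 5% FBS) exposed to compound for varying durations, washed with PBS, then kept in culture to a total of 72 h. Viability read by MTT; EC50 and EC90 determined at each exposure time.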

[17] = Tmax in CD-1 mouse at 1 mg/kg,iv administration measured upto 48 hrs by LC-MS/MS analysis; type: ADME, organism-based; conditions: in vivo
Summary of the method: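 Male ICR mice (n=3, 6 weeks) given 1 mg/kg i.v. from a 0.5 mg/mL solution in 20% DMSO/16% PEG/4% dextrose in PBS. Tail-vein blood (10 μL) drawn at 2, 5, 15 and 30 min and at 1, 2, 4, 8, 24 and 48 h. Plasma quantified by LC-MS/MS against 0.5–1000 ng/mL calibration standards with QC samples. Parameters from non-compartmental analysis.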

PANC-1 [18] = assay: Cytotoxicity against SiRNA mediated SRC-3.1 knockdown human PANC-1 cells assessed as inhibition of cell growth incubated for 72 hrs by MTT assay; type: functional, cell-based; conditions: PANC-1, 72 h; summary of the method: as §3
Panc-1-Luc = assay: Antitumor activity against human Panc-1-Luc cells orthotopically xenografted in SCID mouse assessed as reduction in tumor growth at 10 mg/kg,ip administration once daily for 63 days; type: functional, organism-based; conditions: time 63.0 day
Summary of the method: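 Panc-1-Luc cells (0.5×10^6) implanted orthotopically in pancreas of male SCID mice (8 weeks). Mice randomized by luciferase imaging (n = 5/group); from day 8 given 10 mg/kg or vehicle daily. Tumor measured weekly by luciferase imaging and calipers (length × width²/2), body weight weekly; tumors harvested at day 63.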

T1 sequence (Q12809 whole entry): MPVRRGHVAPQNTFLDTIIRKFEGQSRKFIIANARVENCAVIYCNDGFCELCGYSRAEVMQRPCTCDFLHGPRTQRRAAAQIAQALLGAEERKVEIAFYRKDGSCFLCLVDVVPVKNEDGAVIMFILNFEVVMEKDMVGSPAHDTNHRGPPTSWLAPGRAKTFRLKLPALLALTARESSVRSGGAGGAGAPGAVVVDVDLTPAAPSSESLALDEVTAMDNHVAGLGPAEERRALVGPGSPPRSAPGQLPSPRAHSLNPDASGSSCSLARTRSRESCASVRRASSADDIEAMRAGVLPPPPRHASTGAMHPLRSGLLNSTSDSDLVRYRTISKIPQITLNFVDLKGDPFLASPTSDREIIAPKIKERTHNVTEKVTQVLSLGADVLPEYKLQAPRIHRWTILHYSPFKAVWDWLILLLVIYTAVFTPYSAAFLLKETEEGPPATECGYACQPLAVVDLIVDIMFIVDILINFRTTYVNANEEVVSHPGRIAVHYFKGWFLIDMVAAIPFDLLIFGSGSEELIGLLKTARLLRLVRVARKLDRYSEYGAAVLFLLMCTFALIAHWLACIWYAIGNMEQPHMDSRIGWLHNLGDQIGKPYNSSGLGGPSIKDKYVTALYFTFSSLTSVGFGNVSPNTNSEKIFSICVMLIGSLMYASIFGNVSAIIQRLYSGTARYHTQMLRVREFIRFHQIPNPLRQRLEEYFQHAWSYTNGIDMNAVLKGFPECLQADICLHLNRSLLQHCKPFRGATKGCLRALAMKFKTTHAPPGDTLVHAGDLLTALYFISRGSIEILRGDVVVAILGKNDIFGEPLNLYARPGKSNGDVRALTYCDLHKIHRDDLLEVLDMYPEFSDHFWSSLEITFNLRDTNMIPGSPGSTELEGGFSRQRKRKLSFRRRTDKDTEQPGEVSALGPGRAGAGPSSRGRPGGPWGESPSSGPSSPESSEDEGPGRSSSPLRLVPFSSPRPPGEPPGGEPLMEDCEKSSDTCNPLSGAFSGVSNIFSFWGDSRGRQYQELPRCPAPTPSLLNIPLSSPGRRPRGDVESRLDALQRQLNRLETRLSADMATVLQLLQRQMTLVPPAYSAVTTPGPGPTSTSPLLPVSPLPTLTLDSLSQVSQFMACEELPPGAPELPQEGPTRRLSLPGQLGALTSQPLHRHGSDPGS
Chain of Prostaglandin G/H synthase 1 (P23219 whole entry): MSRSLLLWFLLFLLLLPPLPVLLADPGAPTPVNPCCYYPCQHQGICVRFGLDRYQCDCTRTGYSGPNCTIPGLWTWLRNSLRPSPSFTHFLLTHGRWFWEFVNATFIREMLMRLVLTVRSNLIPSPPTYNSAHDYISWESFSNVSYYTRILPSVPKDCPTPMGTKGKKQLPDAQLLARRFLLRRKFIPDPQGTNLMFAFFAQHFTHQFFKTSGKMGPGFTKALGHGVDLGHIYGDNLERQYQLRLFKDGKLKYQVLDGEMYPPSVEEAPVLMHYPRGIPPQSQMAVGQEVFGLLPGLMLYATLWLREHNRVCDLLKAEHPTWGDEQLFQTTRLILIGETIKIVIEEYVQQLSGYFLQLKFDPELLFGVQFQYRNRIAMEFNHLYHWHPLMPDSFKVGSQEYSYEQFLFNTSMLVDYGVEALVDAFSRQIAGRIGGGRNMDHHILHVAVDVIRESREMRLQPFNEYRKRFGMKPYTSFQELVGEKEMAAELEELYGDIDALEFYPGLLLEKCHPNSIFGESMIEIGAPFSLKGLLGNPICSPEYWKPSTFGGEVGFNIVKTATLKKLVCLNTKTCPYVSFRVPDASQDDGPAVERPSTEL
Chain of 5-hydroxytryptamine receptor 2B (P41595 whole entry): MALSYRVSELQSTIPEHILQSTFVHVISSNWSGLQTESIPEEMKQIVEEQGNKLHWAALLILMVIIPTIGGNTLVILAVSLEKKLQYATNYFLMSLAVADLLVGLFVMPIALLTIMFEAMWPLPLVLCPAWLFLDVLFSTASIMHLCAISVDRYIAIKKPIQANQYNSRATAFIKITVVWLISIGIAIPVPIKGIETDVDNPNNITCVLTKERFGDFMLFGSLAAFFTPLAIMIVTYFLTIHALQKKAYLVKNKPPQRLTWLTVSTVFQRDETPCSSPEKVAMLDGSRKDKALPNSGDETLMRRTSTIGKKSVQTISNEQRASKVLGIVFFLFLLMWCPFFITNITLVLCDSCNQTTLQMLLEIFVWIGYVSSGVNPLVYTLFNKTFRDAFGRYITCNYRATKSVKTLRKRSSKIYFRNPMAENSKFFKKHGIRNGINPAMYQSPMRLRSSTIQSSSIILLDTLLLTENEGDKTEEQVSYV

C/C(=N\N=c1/[nH]c2cc(F)c(F)cc2n1C)c1ccc(F)cn1
AUCt [1]: 737 ng·h/mL | IC50 [2]: 3100 nM | IC50 [3]: 28 nM | Activity (MDA-MB-468 [4]): Active | IC50 [5]: 4100 nM | IC50 (PANC-1 [6]): 25.2 nM | F [7]: 24.6% | Activity (MDA-PCa-118b): Active | Activity [8]: 0.22 g | t1/2 [9]: 1350 min | IC50 [10]: 2700 nM | EC50 (Endothelin-1 receptor [11]): 6400 nM | t1/2 [12]: 8.49 min | IC50 [13]: 1130 nM | Cmax [14]: 1066 ng/mL | IC50 (Endothelin-1 receptor [15]): 4000 nM | Activity (MDA-MB-468 [16]): Active | Tmax [17]: 1.98 min | IC50 (PANC-1 [18]): 147 nM | Activity (Panc-1-Luc): Active
